# Test results: ChEMBL document CHEMBL1142131, “Effect of anaerobic growth on quinolone lethality with Escherichia coli” (2007)
# Active and inactive are the calls of the source. The rule behind the calls is not given here.
# Columns and labels:
# [1] = tested on: Escherichia coli; test: Bactericidal activity in Escherichia coli KD2329 with gyrA-par C resistant mutation; assay type: functional, organism-based
# In short: (§1)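 Mid-log cells grown aerobically at 37°C in liquid medium, split into 2-ml portions and given quinolone for 2 h with shaking in air. Chloramphenicol 20 µg/ml was added 10 min before quinolone for the chloramphenicol arm. Cells were diluted in ice-cold LB and plated on drug-free LB agar overnight at 37°C aerobically. Read-out is CFU relative to CFU at time of quinolone addition.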
# [2] = tested on: Escherichia coli; test: Bactericidal activity against Escherichia coli DM4100 in anaerobic condition; assay type: functional, organism-based
# In short: (§2)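 Mid-log aerobic cultures at 37°C were split into 2-ml portions in sealed tubes flushed with anaerobic gas (85% N2, 10% H2, 5% CO2). After 20 min, anaerobic quinolone solution was added and incubation continued 2 h under gas flow. Cells were diluted in ice-cold LB, plated aerobically on drug-free LB agar overnight at 37°C. Survival is CFU relative to CFU at drug addition.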
# [3] = tested on: Escherichia coli; test: Bactericidal activity in Escherichia coli KD1373 containing parC resistance mutation in presence of chloramphenicol; assay type: functional, organism-based; in short: as §1
# [4] = tested on: Escherichia coli; test: Bactericidal activity in Escherichia coli KD1373 containing parC resistance mutation in anaerobic condition; assay type: functional, organism-based; in short: as §2
# [5] = tested on: Escherichia coli; test: Bacteriostatic activity against Escherichia coli DM4100 in aerobic condition; assay type: functional
# In short: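 MIC from 10^4 to 10^5 cells/ml in liquid medium with serial twofold quinolone dilutions. Incubated at 37°C with shaking, 2-ml cultures, aerobic.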
# [6] = tested on: Escherichia coli; test: Bactericidal activity in Escherichia coli KD1373 containing parC resistance mutation in aerobic condition; assay type: functional, organism-based; in short: as §1
# [7] = tested on: Escherichia coli; test: Bactericidal activity against Escherichia coli DM4100 in the presence of chloramphenicol; assay type: functional, organism-based
# In short: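 Aerobically growing mid-log cells at 37°C received chloramphenicol to 20 µg/ml 10 min before the quinolone. Treatment ran 2 h. Cells were diluted in ice-cold LB and plated aerobically on drug-free LB agar overnight at 37°C. Survival is CFU relative to CFU at quinolone addition. Replicate experiments were run.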
# [8] = tested on: Escherichia coli; test: Bacteriostatic activity against Escherichia coli DM4100 in anaerobic condition; assay type: functional
# In short: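 MIC from 10^4 to 10^5 cells/ml in liquid medium with serial twofold quinolone dilutions. Incubated at 37°C in sealed tubes after 20 min flushing with anaerobic gas (85% N2, 10% H2, 5% CO2).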
# [9] = tested on: Escherichia coli; test: Bactericidal activity against Escherichia coli DM4100 in aerobic condition; assay type: functional, organism-based; in short: as §1
# [10] = tested on: Escherichia coli; test: Bactericidal activity against Escherichia coli DM4100 in saline; assay type: functional, organism-based
# [11] = tested on: Escherichia coli; test: Chromosome fragmentation in Escherichia coli DM4100 assessed as reduced lysate viscosity at 50 ug/ml after 2 hrs in aerobic condition; assay type: functional, organism-based
# In short: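 Exponential aerobic cells were treated 2 h with drug, then gently lysed with lysozyme and nonionic detergents at 20°C for 2–3 min. Lysate twofold dilutions received pancreatic RNase 20 µg/ml, were heated at 80°C for 2 min, chilled on ice and brought to 20°C. Viscosity was measured by capillary viscometry.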
# [12] = tested on: Escherichia coli; test: Bactericidal activity in Escherichia coli KD2750 containing gyrA resistant mutation in anerobic condition; assay type: functional, organism-based; in short: as §2
# [13] = tested on: Escherichia coli; test: Bactericidal activity in Escherichia coli KD2329 containing gyrA-parC mutation; assay type: functional, organism-based; in short: as §1
# [14] = tested on: Escherichia coli; test: Bactericidal activity in Escherichia coli KD1373 containing parC mutation in anerobic condition; assay type: functional, organism-based; in short: as §2
SMILES,Activity [1],Activity [2],Activity [3],Activity [4],MIC [5],Activity [6],Activity [7],MIC [8],Activity [9],Activity [10],Activity [11],Activity [12],Activity [13],Activity [14]
CCN1CCN(c2c(F)cc3c(=O)c(C(=O)O)cn(C4CC4)c3c2OC)CC1,inactive,Active,Active,Active,0.08 mg/L,Active,Active,0.08 mg/L,Active,,,,,
O=C(O)c1cn(C2CC2)c2cc(N3CCNCC3)c(F)cc2c1=O,,Active,,,,,Active,,Active,Active,,,,
CCn1cc(C(=O)O)c(=O)c2ccc(C)nc21 [NALIDIXIC ACID],,inactive,,,5 mg/L,,inactive,5 mg/L,Active,inactive,Active,,,
CCn1cc(C(=O)O)c(=O)c2cc(F)c(N3CCNCC3)cc21 [NORFLOXACIN],,Active,,,0.075 mg/L,,inactive,0.075 mg/L,Active,Active,,Active,inactive,Active
